SMILES strings stand for the structures.

Consider four compounds from ChEMBL document CHEMBL4261631, “Synthetic thiosemicarbazones as a new class of Mycobacterium tuberculosis protein tyrosine phosphatase A inhibitors” (Bioorg Med Chem, 2018).

The target in test [1] is T1, Tyrosine-protein phosphatase non-receptor type 12 (Homo sapiens, UniProt Q05209).
T1 sequence (Q05209 whole entry): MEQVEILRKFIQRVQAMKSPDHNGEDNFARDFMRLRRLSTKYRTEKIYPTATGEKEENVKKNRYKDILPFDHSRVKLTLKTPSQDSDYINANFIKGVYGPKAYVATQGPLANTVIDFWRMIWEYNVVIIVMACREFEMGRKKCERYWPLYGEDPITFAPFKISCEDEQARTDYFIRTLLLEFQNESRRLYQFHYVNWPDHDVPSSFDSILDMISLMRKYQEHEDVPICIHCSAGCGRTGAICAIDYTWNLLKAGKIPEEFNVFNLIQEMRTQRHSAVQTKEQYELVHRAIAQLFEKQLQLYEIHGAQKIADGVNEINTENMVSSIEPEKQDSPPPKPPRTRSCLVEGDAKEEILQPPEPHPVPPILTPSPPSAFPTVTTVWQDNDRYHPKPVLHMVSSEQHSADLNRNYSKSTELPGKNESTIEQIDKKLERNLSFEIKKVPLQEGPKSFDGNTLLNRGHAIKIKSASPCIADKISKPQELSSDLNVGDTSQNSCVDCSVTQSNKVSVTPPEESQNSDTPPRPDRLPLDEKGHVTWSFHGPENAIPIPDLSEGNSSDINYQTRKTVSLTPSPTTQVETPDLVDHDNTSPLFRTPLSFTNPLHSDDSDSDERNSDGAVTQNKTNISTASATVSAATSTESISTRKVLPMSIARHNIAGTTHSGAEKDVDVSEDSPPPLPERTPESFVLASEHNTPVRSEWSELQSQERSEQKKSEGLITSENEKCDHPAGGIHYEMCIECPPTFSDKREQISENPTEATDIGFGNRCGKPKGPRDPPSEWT
Briefly: Inhibition of recombinant human PTP-PEST using p-nitrophenyl phosphate as substrate preincubated for 10 mins followed by substrate addition and measured every minute for 10 mins by UV-VIS spectrophotometric analysis. The procedure, abridged: (§1)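 Recombinant PTP at PtpB 50 nM, LYP 169 nM, PTP-PEST 205 nM or PTP1B 38 nM, in 20 mM imidazole pH 7.0. Inhibitor (0.5–50 µM, DMSO ≤4% v/v) premixed with enzyme 10 min at 37 °C. Started with 10 mM pNPP. A410 each min for 10 min. Activity from 7 min minus 2 min. IC50 by linear regression. Triplicate.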

The target of test [2] is T2, Tyrosine-protein phosphatase non-receptor type 22 (Homo sapiens, UniProt Q9Y2R2).
T2 sequence (Q9Y2R2 whole entry): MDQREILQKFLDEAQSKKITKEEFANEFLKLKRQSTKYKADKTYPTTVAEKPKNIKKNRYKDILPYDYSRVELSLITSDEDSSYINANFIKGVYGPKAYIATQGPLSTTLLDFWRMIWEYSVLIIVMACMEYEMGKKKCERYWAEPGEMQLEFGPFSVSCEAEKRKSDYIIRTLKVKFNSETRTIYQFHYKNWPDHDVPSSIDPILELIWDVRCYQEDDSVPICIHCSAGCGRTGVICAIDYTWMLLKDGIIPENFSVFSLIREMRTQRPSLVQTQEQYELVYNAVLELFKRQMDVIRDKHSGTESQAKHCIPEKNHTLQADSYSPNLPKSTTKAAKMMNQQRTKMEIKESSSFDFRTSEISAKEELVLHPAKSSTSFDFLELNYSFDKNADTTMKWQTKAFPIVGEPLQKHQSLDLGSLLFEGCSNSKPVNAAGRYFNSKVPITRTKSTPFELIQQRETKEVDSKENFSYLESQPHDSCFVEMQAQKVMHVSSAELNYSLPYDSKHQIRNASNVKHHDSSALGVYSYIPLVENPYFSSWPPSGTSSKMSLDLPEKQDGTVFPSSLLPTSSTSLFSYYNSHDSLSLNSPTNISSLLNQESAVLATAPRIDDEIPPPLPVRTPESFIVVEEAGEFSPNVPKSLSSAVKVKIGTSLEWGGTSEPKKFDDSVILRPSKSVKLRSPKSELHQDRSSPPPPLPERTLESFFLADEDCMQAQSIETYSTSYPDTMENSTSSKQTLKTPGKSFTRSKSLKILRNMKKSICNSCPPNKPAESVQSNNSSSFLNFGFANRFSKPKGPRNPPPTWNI
The test can be described thus: Inhibition of recombinant human LYP using p-nitrophenyl phosphate as substrate preincubated for 10 mins followed by substrate addition and measured every minute for 10 mins by UV-VIS spectrophotometric analysis. The method in brief: as §1

Test [3] addresses T3, Low molecular weight protein-tyrosine phosphatase A (Mycobacterium tuberculosis, UniProt P9WIA1).
T3 sequence (P9WIA1 whole entry): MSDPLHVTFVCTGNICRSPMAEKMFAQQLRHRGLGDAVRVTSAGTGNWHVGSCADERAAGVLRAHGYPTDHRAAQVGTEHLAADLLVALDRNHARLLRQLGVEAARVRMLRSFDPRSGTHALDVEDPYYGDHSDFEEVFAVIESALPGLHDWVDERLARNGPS
Briefly: Inhibition of recombinant Mycobacterium tuberculosis PtpA using p-nitrophenyl phosphate as substrate preincubated for 10 mins followed by substrate addition and measured every minute for 10 mins by UV-VIS spectrophotometric analysis. The method in brief: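 Recombinant Mtb PtpA at 50 nM in 20 mM imidazole pH 7.0, premixed with inhibitor (0.5–50 µM, DMSO ≤4% v/v) 10 min at 37 °C. Started with 10 mM pNPP. A410 read each min for 10 min at 37 °C. Residual activity from 7 min minus 2 min absorbance versus no-inhibitor wells. IC50 by linear regression of % inhibition versus concentration. Triplicate, mean ± SD of three experiments.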

Test [4] concerns the target T3, Low molecular weight protein-tyrosine phosphatase A. The test can be described thus: Competitive inhibition of Mycobacterium tuberculosis PtpA using p-nitrophenyl phosphate as substrate by Michaelis-Menten plot analysis. The method in brief: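 Mtb PtpA-catalysed pNPP hydrolysis with pNPP varied 0.2–20 mM at each of three inhibitor concentrations. Rates expressed as specific activity (µmol pNPP min-1 mg-1). Vmax and Km fitted to Michaelis–Menten equation. Ki from non-linear fits to competitive or non-competitive inhibition equation, at least three independent experiments.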

Test [5] in a line: Selectivity index, ratio of IC50 for recombinant human Ptp1B to IC50 for recombinant Mycobacterium tuberculosis PtpA. The procedure, abridged:
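Selectivity index calculated as IC50 for PtpB, LYP, PTP-PEST or PTP1B divided by IC50 for PtpA. Both IC50 values come from pNPP hydrolysis at 37 °C with 10 min enzyme–inhibitor premix and A410 readout, using 0.5–50 µM inhibitor.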

What is called IC50 is the midpoint of a concentration-inhibition curve. As a reminder, the Ki is a dissociation constant, usually derived from enzyme kinetics or from competition with a known ligand. `Cc1ccc(NC(=S)N/N=C/c2ccc(-c3cc(C(F)(F)F)ccc3Cl)o2)cc1`: the results for the concentration for half-maximal inhibition (IC50) in test [1], in test [2] and in test [3] were over 50 µM, over 50 µM and 9.1 µM, respectively. The affinity in test [4] corresponds to a Ki of 12 µM. Also, the Ratio IC50 in test [5] came out at 4.2.

On to `FC(F)(F)c1ccc(Cl)c(-c2ccc(/C=N/NC(=S)Nc3cccc4ccccc34)o2)c1`, for which the IC50 in test [1] was 15.7 µM; in test [2] it was over 50 µM; in test [3], 2.9 µM. In addition, the Ratio IC50 in test [5] worked out at 3.2.

Take `S=C(N/N=C/c1ccc(-c2ccccc2)cc1)Nc1cccc2ccccc12`: the values for the IC50 in test [1], in test [2] and in test [3] were over 50 µM, over 50 µM and 7.4 µM, respectively. In addition, in test [5], the Ratio IC50 was over 6.8.

On to `O=[N+]([O-])c1ccc(/C=N/NC(=S)Nc2cccc3ccccc23)cc1`, for which the results for the half-inhibitory concentration (IC50) in test [1], in test [2] and in test [3] were over 50 µM, over 50 µM and 9.5 µM, respectively. Also, the Ratio IC50 in test [5] is 1.8.
